Measurements from ChEMBL document CHEMBL1135232, “Synthesis and antiplatelet activity of gemfibrozil chiral analogues” (Bioorg Med Chem Lett, 2002).

Experiments:
Assay type in all cases: functional
Homo sapiens [1] = species on record: Homo sapiens; assay: Compound concentration that cause 50% inhibition of human platelet aggregation by COL/EPI cartridges
Outline: (§1)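 Human whole blood drawn by forearm venipuncture into 3.8% (0.129 M) buffered sodium citrate (1:9 anticoagulant:blood). Aliquots incubated with compound (in 0.1 N NaOH/water 1:10; final 1–5 mM) 37 °C, 30 min, then loaded into PFA-100 cartridge (collagen/epinephrine or collagen/ADP). Closure time read in seconds; % inhibition calculated against vehicle-treated control blood.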

Homo sapiens [2] = species on record: Homo sapiens; assay: Compound was evaluated for the inhibitory activity against human platelet aggregation by COL/ADP cartridges at a concentration of 4 x 10 e-3 M; settings: for inhibition at 4000 µM: Homo sapiens; outline: as §1
Homo sapiens [3] = species on record: Homo sapiens; assay: Compound was evaluated for the inhibitory activity against human platelet aggregation by COL/ADP cartridges at a concentration of 2 x 10 e-3 M; outline: as §1
Homo sapiens [4] = species on record: Homo sapiens; assay: Compound was evaluated for the inhibitory activity against human platelet aggregation by COL/ADP cartridges at a concentration of 3 x 10 e-3 M; settings: for inhibition at 3000 µM: Homo sapiens; outline: as §1
Homo sapiens [5] = species on record: Homo sapiens; assay: Compound was evaluated for the inhibitory activity against human platelet aggregation by COL/ADP cartridges at a concentration of 1 x 10 e-3 M; outline: as §1
Homo sapiens [6] = species on record: Homo sapiens; assay: Compound was evaluated for the inhibitory activity against human platelet aggregation by COL/ADP cartridges at a concentration of 5 x 10 e-3 M; settings: for inhibition at 5000 µM: Homo sapiens; outline: as §1

| IC50 (Homo sapiens [1]; Homo sapiens) [µM] | IC50 (Homo sapiens [1]) [µM] | Structure (SMILES) | Inhibition (Homo sapiens [2]) [%] | inhibition at 2000 µM (Homo sapiens [3]) [%] | Inhibition (Homo sapiens [4]) [%] | inhibition at 1000 µM (Homo sapiens [5]) [%] | Inhibition (Homo sapiens [6]) [%] | inhibition at 4000 µM (Homo sapiens [2]) [%] | inhibition at 3000 µM (Homo sapiens [4]) [%] | inhibition at 5000 µM (Homo sapiens [6]) [%] |
| --- | --- | --- | --- | --- | --- | --- | --- | --- | --- | --- |
| 2420 |  | CCC(CCCOc1cc(C)ccc1C)C(=O)O (stereo in doubt; 5b) | 5.51 | 0 | 3.3 | 0 | 2.57 |  |  |  |
| 50 |  | CC(=O)Oc1ccccc1C(=O)O [ASPIRIN] |  | 0 |  | 0 |  | 6.76 | 0 | 17.1 |
|  | 4120 | CCC(CCCOc1cc(C)ccc1C)C(=O)O (single isomer, unassigned; (+)) | 0 |  | 0 |  | 100 |  |  |  |
| 2670 |  | Cc1ccc(C)c(OCCCC(C)(C)C(=O)O)c1 [GEMFIBROZIL] |  | 2.5 |  | 0 |  | 100 | 17 | 100 |

Further lines, the compound ahead of its results:

| Structure (SMILES) | IC50 (Homo sapiens [1]; Homo sapiens) [µM] | IC50 (Homo sapiens [1]) [µM] | Inhibition (Homo sapiens [2]) [%] | inhibition at 2000 µM (Homo sapiens [3]) [%] | Inhibition (Homo sapiens [4]) [%] | inhibition at 1000 µM (Homo sapiens [5]) [%] | Inhibition (Homo sapiens [6]) [%] | inhibition at 4000 µM (Homo sapiens [2]) [%] | inhibition at 3000 µM (Homo sapiens [4]) [%] | inhibition at 5000 µM (Homo sapiens [6]) [%] |
| --- | --- | --- | --- | --- | --- | --- | --- | --- | --- | --- |
| Cc1ccc(C)c(OCCCC(C)C(=O)O)c1 (single isomer, unassigned; (-)) |  | 2610 |  |  | 0 |  | 100 |  |  |  |
| Cc1ccc(C)c(OCCCC(C)C(=O)O)c1 (stereo in doubt; 5a) |  | 2470 | 4.39 |  | 0.49 |  | 24.39 |  |  |  |
| Cc1ccc(C)c(OCCCC(C)C(=O)O)c1 (single isomer, unassigned; (+)) | 3090 |  | 0 | 0 | 0.97 | 0 | 5.36 |  |  |  |
